Screening results (PubChem BioAssay)
Shown are actives, neighbours in structure and some others; about 2.7% of the full set was active somewhere.
E-sel inducer: E-selectin induction in HUVECs, primary screen, imaging, HUVEC, immunofluorescence imaging, single point. normalized: neutral wells 0, TNF-alpha wells 100. AID 686992, 2013. activation, % at 7.58 µM. 260,000 tested, 0.37% active;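 active = mean E-selectin-positive cell signal at least 10% of the positive control, reached in at least 60% of replicates, without over 20% cell loss; inconclusive = no rule given, readout overlaps actives, possibly toxicity-flagged; inactive = the rest, including those meeting only one limit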
Target sequence (P16581 whole entry, looked up): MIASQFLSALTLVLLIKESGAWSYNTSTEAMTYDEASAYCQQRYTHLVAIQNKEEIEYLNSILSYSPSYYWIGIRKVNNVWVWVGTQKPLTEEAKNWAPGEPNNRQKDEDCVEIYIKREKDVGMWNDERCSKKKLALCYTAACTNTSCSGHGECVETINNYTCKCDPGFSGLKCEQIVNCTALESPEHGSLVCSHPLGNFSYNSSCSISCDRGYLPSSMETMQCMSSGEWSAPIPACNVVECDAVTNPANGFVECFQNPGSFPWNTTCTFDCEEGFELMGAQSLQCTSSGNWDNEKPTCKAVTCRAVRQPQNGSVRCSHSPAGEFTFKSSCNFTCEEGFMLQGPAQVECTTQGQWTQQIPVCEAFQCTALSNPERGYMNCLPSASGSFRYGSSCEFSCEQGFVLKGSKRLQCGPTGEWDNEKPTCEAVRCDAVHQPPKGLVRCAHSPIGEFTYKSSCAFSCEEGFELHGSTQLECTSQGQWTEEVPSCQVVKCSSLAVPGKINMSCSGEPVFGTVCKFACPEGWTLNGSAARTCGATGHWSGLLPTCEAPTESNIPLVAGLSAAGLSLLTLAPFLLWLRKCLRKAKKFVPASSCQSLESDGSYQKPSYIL
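Assay system: HUVEC, human umbilical vein endothelial cells / Amount: 3,000 HUVEC/well / Controls: TNF-alpha positive control, DMSO neutral control / Compound dosing: single concentration / Medium: EGM-2 over gelatin coat / Evaluation: percent E-selectin-positive cells / Signal: immunofluorescence imaging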
HIV Env fusion: inhibitors of HIV-1 Env-driven cell-cell fusion, primary screen, HeLa-JRFL effector, CEM21 target cells, luciferase; inhibition, % at 12.3 µM; 360,000 tested, 1.1% active;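 active = mean replicate inhibition score of at least 50 and every replicate individually at or above 50; inconclusive = only one of the two criteria met; inactive = mean below 50 and not all replicates reaching 50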;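 also: 0% = plate neutral controls and 100% = maraviroc near 300 nM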
FGF22 binding: binders of human FGF22 protein, primary screen, FGF22 synaptogenesis inhibitor project, biophysical, thermal shift, single point. AID 651658, 2012. recombinant FGF22 thermal shift, SYPRO orange fluorescence; percent of sucrose octasulfate shift, DMSO zero. activity (Tm shift, normalised), % at 9.99 µM. 340,000 tested, 1.5% active. Fibroblast growth factor 22 (Homo sapiens), Q9HCT0;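 active = mean Tm shift, scaled 0 neutral to 100 positive control, at about 1.3% or above, every replicate too, limit read from the data; inconclusive = no clear call, values can overlap the other calls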
F508del corr: F508del CFTR correction, initial screen, CFBE line, single point; CFBE cells, YFP halide quenching; stimulated with forskolin plus potentiator P3; % fluorescence drop versus neutral controls; activity (quench increase), % at 7.58 µM; 350,000 tested, 0.36% active;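 active = mean added fluorescence quench of at least 8% versus neutral control, with both replicates also reaching 8%; inconclusive = only one of the mean or replicate conditions met; inactive = mean below 8% and not both replicates reaching 8%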;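 also: cells transiently co-express mutant CFTR-F508del with the halide-sensitive YFP; corrector assay measuring rescue of mutant channel to the surface after 24 h compound exposure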
S100A4 MyoIIA: inhibitors of S100A4-myosin IIA peptide binding, primary screen, biochemical, fluorescence polarization, TAMRA-MyoIIA peptide. Protein S100-A4 (Homo sapiens), P26447. inhibition, % at 10.7 µM. 360,000 tested, 0.14% active;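 active = mean inhibition of at least 70% across replicates, with every replicate also reaching that level; inconclusive = mean inhibition reaches 70% but some replicates fall short; inactive = mean inhibition below 70%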
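Material: S100A4 monomer (human). Medium: Calcium-containing HEPES buffer, pH 7.2. Probe or stimulus: labelled myosin peptide probe, 5 nM. Compound dosing: one concentration per compound. Timing: polarization read 5 min after assay mix addition, stable 5–60 min. Benchmarks: DMSO as neutral control, TFP as positive control.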
* = called active by the depositor; ? = inconclusive; / = no result given; [ ] = dose if it differs, or a comment.

SMILES	E-sel inducer	HIV Env fusion	FGF22 binding	F508del corr	S100A4 MyoIIA
C[C@H](CO)N1C[C@H](C)[C@H](CN(C)C(=O)c2ccccc2)OCCCC[C@H](C)Oc2ccc(NC(=O)CCC(F)(F)F)cc2C1=O	0	-4[16.7 µM]	0	-2	6
O=S(=O)(NCc1cccnc1)c1ccc(Cl)c2ccccc12	27*	4	0	-1	0
Cc1cc(-n2c(C)cc(C(=O)CSc3ncnc4ccccc34)c2C)no1	/	51*	/	/	/
O=C(O)c1ccccc1C(=O)OC1CCCC2CCCC21 (stereo not given)	0	11	43*	-1	-1
COc1ccccc1N1CC(C(=O)Nc2ccc(S(=O)(=O)N3CCCC3)cc2)CC1=O (stereo not given)	0	25	42	9.6*	-2
O=C(Nc1ccccc1N1CCCC1)c1ccc([N+](=O)[O-])cc1Cl	/	7	44*	1	-5
CC(=O)c1c(C)[nH]c(C(=O)OCC(=O)Nc2ccc(C)cc2[N+](=O)[O-])c1C	/	88*	/	/	/
C[C@H](CO)N1C[C@H](C)[C@@H](CN(C)Cc2ccc(C(F)(F)F)cc2)Oc2ccc(NC(=O)Nc3cccc4ccccc34)cc2C1=O	0	27[16.7 µM]	0	0	-7
C[C@@H]1CN([C@@H](C)CO)C(=O)c2cc(NC(=O)c3ccncc3)ccc2O[C@@H](C)CCCCO[C@H]1CN(C)C(=O)CCCN(C)C	0	-5[16.7 µM]	0	-2	/
CO[C@H]1CN(C)C(=O)c2cc(NC(=O)c3cccc(F)c3)ccc2OC[C@H](C)N(C(C)=O)C[C@@H]1C	0	/	/	-1	/
COc1ccc(S(=O)(=O)Nc2cccc3c2O[C@@H](CN(C)CC2CC2)[C@H](C)CN([C@H](C)CO)C3=O)cc1	0	/	0	0	2
COc1ccc(NC(=O)c2cc(-c3ccco3)on2)c(OC)c1	11	-10	0	2	-2
OCCC1CN(Cc2cccn2-c2ccccn2)CCN1C1CCCCC1 (stereo not given)	/	-4	44*	0	3
C[C@@H]1CN([C@H](C)CO)C(=O)c2cc(NC(=O)c3ccncc3)ccc2O[C@H]1CN(C)S(=O)(=O)c1cccs1	0	/	-1	-2	-57
C#Cc1ccc([C@H]2C=C(C(=O)N3CCOCC3)O[C@@H](OCCCCO)C2)cc1	/	1[16.7 µM]	0	0	9
O=C(c1ccccc1O)N1CCOCC1	0	12	43*	-3	-7
CCC(C)Oc1cc(-c2ccnc(Nc3cccc(Cl)c3)n2)ccn1 (stereo not given)	0	66*	0	0	4
O=C(C[C@@H]1CC[C@H](NC(=O)c2ccc3c(c2)OCO3)[C@H](CO)O1)NCc1ccc(Cl)cc1	0	5[16.7 µM]	0	0	3
Cc1ccc(C)c(CS(=O)(=O)c2cn(CC(=O)N3CCC(C)CC3)c3ccccc23)c1	/	120*	/	/	/
C[C@@H]1CN([C@@H](C)CO)C(=O)Cc2cc(NC(=O)Nc3ccccc3)ccc2O[C@H]1CN(C)C(=O)Nc1ccc(C(F)(F)F)cc1	0	7[16.7 µM]	0	-2	/
COc1ccc(S(=O)(=O)Nc2cccc3c2O[C@@H](CN(C)S(=O)(=O)c2c(C)noc2C)[C@H](C)CN([C@@H](C)CO)C3=O)cc1	0	/	0	-2	127*
COc1ccc(S(=O)(=O)N(C)C[C@@H]2Oc3ccc(NS(=O)(=O)c4c(C)noc4C)cc3C(=O)N([C@@H](C)CO)C[C@H]2C)cc1	189*	6[16.7 µM]	0	1	11
Fc1ccc(N2CCN(Cc3nnc(-c4ccccc4)o3)CC2)cc1	/	14	0	0	-9
CCCN1CCCCC(NC(=O)c2c(F)cccc2F)C1=O (stereo not given)	0	14	0	0	107*
O=C(N/N=C/c1cccnc1)c1cccc(Cl)c1	0	-6	0	0	-3
C[C@H]1CN([C@@H](C)CO)C(=O)c2cccc(NS(=O)(=O)c3ccc(F)cc3)c2O[C@H]1CN(C)C	0	/	0	2	11
O=C(O)CNC(=O)c1ccccc1Br	5	?	43*	0	-3
